Data as given in ChEMBL document CHEMBL4052597, “Symmetrically Substituted Xanthone Amphiphiles Combat Gram-Positive Bacterial Resistance with Enhanced Membrane Selectivity” (J Med Chem, 2017).
≈ marks a conversion by molar mass, not a printed value.

Key:
Staphylococcus aureus [1] = experiment: Ratio of MIC for Staphylococcus aureus ATCC 29213 after and before 15 serial passages; assay type: functional
Staphylococcus aureus [2] = experiment: Antibacterial activity against methicillin-resistant Staphylococcus aureus DM 21455 after 24 hrs by two fold dilution assay; assay type: functional; settings: DM 21455, 24 h
How it was run: (§1)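 CLSI broth macrodilution in cation-adjusted Mueller-Hinton broth. Compounds were dissolved in DMF and diluted in PBS to a 1000 µg/mL stock, then serially 2-fold diluted in CA-MHB. The inoculum came from colonies on 18-20 h TSA plates (direct colony suspension), adjusted to ~5×10^5 CFU/mL. Incubation was 24 h at 35 °C. MIC is the lowest concentration with no visible growth versus control. Biological replicates.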

Staphylococcus aureus [3] = experiment: Antibacterial activity against Staphylococcus aureus DM 4001R after 24 hrs by two fold dilution assay; assay type: functional; how it was run: as §1
Bacillus cereus = experiment: Antibacterial activity against Bacillus cereus ATCC 11778 after 24 hrs by two fold dilution assay; assay type: functional; settings: ATCC 11778, 24 h
How it was run: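 Broth macro-dilution per CLSI in cation-adjusted Mueller-Hinton broth; compounds dissolved in DMF, diluted in PBS to 1000 µg/mL stock, then serial 2-fold dilutions in CA-MHB in tubes. Inoculum from 18-20 h TSA colonies (direct colony suspension), adjusted to about 5× 10^5 CFU/mL. MIC read after 24 h at 35 °C as lowest concentration with no visible growth; biological replicates.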

Staphylococcus aureus [4] = experiment: Antibacterial activity against methicillin-resistant Staphylococcus aureus DM 9808R after 24 hrs by two fold dilution assay; assay type: functional; how it was run: as §1
[5] = Selectivity index, ratio of HC50 for New Zealand White rabbit RBC to MIC for Bacillus cereus ATCC 11778
How it was run: (§2)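 Ratio of HC50 to MIC. For HC50, fresh New Zealand White rabbit RBCs were pelleted (3000 rpm, 10 min), washed twice in PBS and mixed with serially diluted compounds (in DMF or PBS) at a final 4% v/v. After 60 min at 37 °C and centrifugation, supernatant absorbance was read at 576 nm. % hemolysis was normalised to 2% Triton X-100 (positive) and PBS/DMF (negative). MIC came from CA-MHB broth macrodilution, 24 h at 35 °C.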

[6] = Selectivity index, ratio of HC50 for New Zealand White rabbit RBC to MIC for methicillin-resistant Staphylococcus aureus DM 21455; how it was run: as §2
[7] = Selectivity index, ratio of HC50 for New Zealand White rabbit RBC to MIC for Staphylococcus aureus DM 4001R; how it was run: as §2
[8] = Selectivity index, ratio of HC50 for New Zealand White rabbit RBC to MIC for methicillin-resistant Staphylococcus aureus DM 9808R; how it was run: as §2

With `COc1c(N2CCNC(C)C2)c(F)cc2c(=O)c(C(=O)O)cn(C3CC3)c12` (stereo not drawn) [GATIFLOXACIN] the Ratio (Staphylococcus aureus [1]) was 64.
For `CC(C)=CCOc1cc(OCC(=O)N[C@@H](CCCNC(=N)N)C(N)=O)c2c(=O)c3c(OCC(=O)N[C@@H](CCCNC(=N)N)C(N)=O)cc(OCC=C(C)C)cc3oc2c1`, the MIC (Staphylococcus aureus [2]) was 6.25 µg/mL (≈ 7.59 µM), the MIC (Staphylococcus aureus [3]) was 12.5 µg/mL (≈ 15.2 µM) and the MIC (Bacillus cereus) was 12.5 µg/mL (≈ 15.2 µM). It also gave an MIC (Staphylococcus aureus [4]) of 6.25 µg/mL (≈ 7.59 µM).
Work on `COC(=O)[C@H](CCCNC(=N)N)NC(=O)COc1cc(OCC(=O)N[C@@H](CCCNC(=N)N)C(=O)OC)c2c(=O)c3c(OCC(=O)N[C@@H](CCCNC(=N)N)C(=O)OC)cc(OCC=C(C)C)cc3oc2c1` yielded an MIC (Staphylococcus aureus [2]) of 50 µg/mL (≈ 49.4 µM), an MIC (Staphylococcus aureus [3]) of 50 µg/mL (≈ 49.4 µM) and an MIC (Bacillus cereus) of 50 µg/mL (≈ 49.4 µM). The MIC (Staphylococcus aureus [4]) was 50 µg/mL (≈ 49.4 µM).
With `CCCCN(CCCC)CCCNC(=O)COc1cc(OCC=C(C)C)cc2oc3cc(OCC=C(C)C)cc(OCC(=O)NCCCN(CCCC)CCCC)c3c(=O)c12` the MIC (Staphylococcus aureus [2]) was 3.13 µg/mL (≈ 3.69 µM), the MIC (Staphylococcus aureus [3]) was 3.13 µg/mL (≈ 3.69 µM) and the MIC (Bacillus cereus) was 6.25 µg/mL (≈ 7.36 µM). It also gave an MIC (Staphylococcus aureus [4]) of 3.13 µg/mL (≈ 3.69 µM).
For `COC(=O)[C@H](CCCNC(=N)N)NC(=O)COc1cc(OC/C=C(\C)CCC=C(C)C)cc2oc3cc(OC/C=C(\C)CCC=C(C)C)cc(OCC(=O)N[C@@H](CCCNC(=N)N)C(=O)OC)c3c(=O)c12`, the MIC (Staphylococcus aureus [2]) was greater than 50 µg/mL, the MIC (Staphylococcus aureus [3]) was 25 µg/mL (≈ 25.3 µM) and the MIC (Bacillus cereus) was greater than 50 µg/mL. For the same compound, the MIC (Staphylococcus aureus [4]) was 50 µg/mL (≈ 50.5 µM).
`CCCOc1cc(OCC(=O)N[C@@H](CCCNC(=N)N)C(=O)OC)c2c(=O)c3c(OCC(=O)N[C@@H](CCCNC(=N)N)C(=O)OC)cc(OCCC)cc3oc2c1` showed an MIC (Staphylococcus aureus [2]) of 12.5 µg/mL (≈ 15.6 µM), an MIC (Staphylococcus aureus [3]) of 12.5 µg/mL (≈ 15.6 µM) and an MIC (Bacillus cereus) of 25 µg/mL (≈ 31.2 µM). It also gave an MIC (Staphylococcus aureus [4]) of 12.5 µg/mL (≈ 15.6 µM).
`COC(=O)[C@H](CCCNC(=N)N)NC(=O)COc1cc(OCC=C(C)C)cc2oc3cc(OCC=C(C)C)cc(OCC=C(C)C)c3c(=O)c12` showed an MIC (Staphylococcus aureus [2]) of 0.78 µg/mL (≈ 1.13 µM), a Selectivity Index [5] of 21 to 42 and an MIC (Staphylococcus aureus [3]) of 1.56 µg/mL (≈ 2.25 µM). It also gave an MIC (Bacillus cereus) of 1.56 µg/mL (≈ 2.25 µM), an MIC (Staphylococcus aureus [4]) of 1.56 µg/mL (≈ 2.25 µM) and a Selectivity Index [6] of 21 to 42. It also gave a Selectivity Index [7] of 21 to 42 and a Selectivity Index [8] of 21 to 42.
In the case of `CC(C)=CCOc1cc(O)c2c(=O)c3c(O)cc(OCC=C(C)C)cc3oc2c1`, the MIC (Staphylococcus aureus [2]) is reported as greater than 50 µg/mL, the MIC (Staphylococcus aureus [3]) is reported as greater than 50 µg/mL and the MIC (Bacillus cereus) is reported as greater than 50 µg/mL. For the same compound, the MIC (Staphylococcus aureus [4]) was greater than 50 µg/mL.
